Experimental data: ChEMBL document CHEMBL4130401, “Thalassosamide, a Siderophore Discovered from the Marine-Derived Bacterium Thalassospira profundimaris” (J Nat Prod, 2017)
Converted amounts (≈) assume the structure as drawn. The source made the active and inactive calls. The rule behind the calls is not given here.

Assays:
[1] = Metal chelating activity assessed as Fe3+-compound complex formation at 5 to 1280 uM after 3 hrs by chrome azural S assay
In short: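 Modified CAS assay: CTAB–CAS–Fe(III) reagent in MES buffer pH 5.6 mixed 1:1 with compound or deferoxamine mesylate in water, final concentrations 1.28 mM to 5 μM; incubated 37 °C, 3 h; colour change judged visually or absorbance change recorded.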

Pseudomonas aeruginosa [2] = experiment: Antibiofilm activity against Pseudomonas aeruginosa ATCC 27853 at 16 to 64 ug/ml by crystal violet microtiter method; assay type: functional, organism-based
Pseudomonas aeruginosa [3] = experiment: Antibacterial activity against Pseudomonas aeruginosa ATCC 27853 infected in mouse assessed as reduction in bacterial load in thigh at 80 to 160 mg/kg, ip administered as single dose measured after 6 hrs by time kill assay; assay type: functional, organism-based
In short: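 Neutropenic murine thigh infection with P. aeruginosa grown, subcultured and quantified in Mueller-Hinton broth/agar; single intraperitoneal dose (80 or 160 mg/kg) given 1 h after infection; groups of two treated and two untreated mice euthanized at 0–6 h post-dose; thigh CFU counted; mean and standard deviation from four thighs of two mice.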

Mus musculus = experiment: Toxicity in mouse at 80 to 160 mg/kg, ip administered as single dose; assay type: organism-based; conditions: in vivo
Escherichia coli = experiment: Antibacterial activity against Escherichia coli ATCC 25922 measured after 18 hrs by dilution susceptibility test; assay type: functional
In short: (§1)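 Broth dilution MIC for aerobic bacteria; compound dissolved in DMSO, serially diluted to 10 concentrations (0.25–128 μg/mL); gentamicin positive control; triplicate; six untreated media controls per plate; 35 °C for 18 h; MIC = lowest concentration preventing visible growth.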

Pseudomonas aeruginosa [4] = experiment: Antibiofilm activity against Pseudomonas aeruginosa ATCC 27853 at 16 to 64 ug/ml in presence of gentamycin by crystal violet microtiter method; assay type: functional, organism-based
Pseudomonas aeruginosa [5] = experiment: Antibacterial activity against Pseudomonas aeruginosa ATCC 27853 measured after 18 hrs by dilution susceptibility test; assay type: functional; in short: as §1

Row | Compound | Activity [1] | Activity (Pseudomonas aeruginosa [2]) | Activity (Pseudomonas aeruginosa [3]) | Activity (Mus musculus) | MIC (Escherichia coli; ATCC 25922, 18 h) [µg/mL] | Activity (Pseudomonas aeruginosa [4]) | MIC (Pseudomonas aeruginosa [5]; ATCC 27853, 18 h) [µg/mL] | MIC (Escherichia coli) [µg/mL] | MIC (Pseudomonas aeruginosa [5]) [µg/mL]
1 | CC(=O)N(O)CCCCCNC(=O)CCC(=O)N(O)CCCCCNC(=O)CCC(=O)N(O)CCCCCN | Active |  |  |  |  |  |  |  | 
2 | C[C@@H]1CC(=O)N(O)CCCC[C@@H](NC(=O)CCC(=O)O)C(=O)O[C@H](C)CC(=O)N(O)CCCC[C@@H](NC(=O)CCC(=O)O)C(=O)O[C@H](C)CC(=O)N(O)CCCC[C@@H](NC(=O)CCC(=O)O)C(=O)O1 | Active | inactive | Active | Non-Toxic | 64 (≈ 64.6 µM) | inactive | 64 (≈ 64.6 µM) |  | 
3 | GENTAMICIN |  |  |  |  |  |  |  | 4 | 4
